In ChEMBL document CHEMBL1158809, “Pseudotrienic acids A and B, two bioactive metabolites from Pseudomonas sp. MF381-IODS” (2005):
Activity calls are given as the source filed them. No cut-off for these calls is given here.

What was measured:
Pseudomonas syringae = assay: Antimicrobial activity against Pseudomonas syringae pv. syringae; assay type: functional
Pseudomonas savastanoi = assay: Antimicrobial activity against Pseudomonas savastanoi up to 100 ug/mL; assay type: functional, organism-based
In short: (§1)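 Minimum inhibitory concentration was measured in a microtiter plate growth bioassay against a panel of human and agricultural fungal pathogens and Gram-positive and Gram-negative bacteria.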

Drechslera = assay: Antimicrobial activity against Drechslera sorokiniana up to 100 ug/mL; assay type: functional, organism-based; in short: as §1
Heterobasidion annosum = assay: Antimicrobial activity against Heterobasidion annosum up to 100 ug/mL; assay type: functional, organism-based; in short: as §1
Fusarium oxysporum = assay: Antimicrobial activity against Fusarium oxysporum up to 100 ug/mL; assay type: functional, organism-based; in short: as §1
Aspergillus fumigatus = assay: Antimicrobial activity against Aspergillus fumigatus up to 100 ug/mL; assay type: functional, organism-based; in short: as §1
Candida albicans = assay: Antimicrobial activity against Candida albicans up to 100 ug/mL; assay type: functional, organism-based; in short: as §1
Staphylococcus aureus = assay: Antimicrobial activity against Staphylococcus aureus; assay type: functional
Microsporum canis = assay: Antimicrobial activity against Microsporum canis up to 100 ug/mL; assay type: functional, organism-based; in short: as §1
Fusarium culmorum = assay: Antimicrobial activity against Fusarium culmorum up to 100 ug/mL; assay type: functional, organism-based; in short: as §1

| SMILES | MIC (Pseudomonas syringae) | Activity (Pseudomonas savastanoi) | Activity (Drechslera) | Activity (Heterobasidion annosum) | Activity (Fusarium oxysporum) | Activity (Aspergillus fumigatus) | Activity (Candida albicans) | MIC (Staphylococcus aureus) | Activity (Microsporum canis) | Activity (Fusarium culmorum) |
| --- | --- | --- | --- | --- | --- | --- | --- | --- | --- | --- |
| CCCCCCCCCC(O)/C=C/C(C)=C/CC(=O)NC[C@H](O)[C@H](C)C(=O)NCC/C=C/C=C/C=C/C(=O)O (mixture of isomers) [PSEUDOTRIENIC ACID A] | 70 µg/mL | inactive | inactive | inactive | inactive | inactive | inactive | 70 µg/mL | inactive | inactive |
| CCCCCCCC(O)/C=C/C(C)=C/CC(=O)NC[C@H](O)[C@H](C)C(=O)NCC/C=C/C=C/C=C/C(=O)O (mixture of isomers) [PSEUDOTRIENIC ACID B] | 70 µg/mL | inactive | inactive | inactive | inactive | inactive | inactive | 70 µg/mL | inactive | inactive |
